In ChEMBL document CHEMBL2424622, “Development of amino-pyrimidine inhibitors of c-Jun N-terminal kinase (JNK): kinase profiling guided optimization of a 1,2,3-benzotriazole lead” (Bioorg Med Chem Lett, 2013):

What was measured:
[1] = target: Mitogen-activated protein kinase 4 (Homo sapiens, UniProt P31152); experiment: Competitive binding affinity to ERK4 (unknown origin) at 10 uM in presence of ATP relative to control
[2] = target: Glycogen synthase kinase-3 beta (Homo sapiens, UniProt P49841); experiment: Competitive binding affinity to GSK3beta (unknown origin) at 10 uM in presence of ATP relative to control
[3] = target: Glycogen synthase kinase-3 alpha (Homo sapiens, UniProt P49840); experiment: Competitive binding affinity to GSK3alpha (unknown origin) at 10 uM in presence of ATP relative to control
Summary of the method: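 In vitro ATP-site competition binding format, run as one member of a diverse 128-kinase profiling panel. Each compound was tested at a single concentration across the whole panel.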

[4] = target: T1, Activin receptor type-1 (Homo sapiens) (UniProt Q04771); experiment: Competitive binding affinity to ACVR1 (unknown origin) at 10 uM in presence of ATP relative to control
T1 sequence (whole entry): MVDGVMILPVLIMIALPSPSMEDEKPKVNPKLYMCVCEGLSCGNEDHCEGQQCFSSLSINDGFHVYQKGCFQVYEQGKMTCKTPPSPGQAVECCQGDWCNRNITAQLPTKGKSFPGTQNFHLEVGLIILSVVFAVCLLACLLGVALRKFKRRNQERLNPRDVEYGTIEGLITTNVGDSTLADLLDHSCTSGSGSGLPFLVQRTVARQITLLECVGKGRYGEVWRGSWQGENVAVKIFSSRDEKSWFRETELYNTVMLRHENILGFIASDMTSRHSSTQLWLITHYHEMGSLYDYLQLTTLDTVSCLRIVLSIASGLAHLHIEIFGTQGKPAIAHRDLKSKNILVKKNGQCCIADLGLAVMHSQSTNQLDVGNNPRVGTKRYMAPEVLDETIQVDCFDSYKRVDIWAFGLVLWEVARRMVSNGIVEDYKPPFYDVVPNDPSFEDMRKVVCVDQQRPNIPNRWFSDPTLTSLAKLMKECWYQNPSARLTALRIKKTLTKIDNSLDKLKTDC

[5] = target: Serine/threonine-protein kinase MRCK beta (Homo sapiens) (UniProt Q9Y5S2); experiment: Competitive binding affinity to MRCKB (unknown origin) at 10 uM in presence of ATP relative to control
[6] = test system: Tyrosine-protein kinase ABL1 (Homo sapiens), P00519 [T315I]; experiment: Competitive binding affinity to ABL1 T315I mutant (unknown origin) at 10 uM in presence of ATP relative to control
Summary of the method: (§1)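 In vitro ATP-site competition binding assay across a diverse panel of 128 kinases, with each compound tested at a single concentration. Kinase binding is expressed relative to control.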

[7] = target: Serine/threonine-protein kinase MRCK alpha (Homo sapiens) (UniProt Q5VT25); experiment: Competitive binding affinity to MRCKA (unknown origin) at 10 uM in presence of ATP relative to control
Summary of the method: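 In vitro ATP-site competition binding assay across a diverse panel of 128 kinases, with compound tested at a single concentration. Kinase selectivity scores (S15) were calculated from the panel profiles.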

[8] = target: Cyclin-dependent kinase 17 (Homo sapiens) (UniProt Q00537); experiment: Competitive binding affinity to PCTK2 (unknown origin) at 10 uM in presence of ATP relative to control
[9] = target: Serine/threonine-protein kinase pim-1 (Homo sapiens) (UniProt P11309); experiment: Competitive binding affinity to PIM1 (unknown origin) at 10 uM in presence of ATP relative to control
[10] = target: Cyclin-dependent kinase 2 (Homo sapiens) (UniProt P24941); experiment: Competitive binding affinity to CDK2 (unknown origin) at 10 uM in presence of ATP relative to control; summary of the method: as §1
[11] = target: Ribosomal protein S6 kinase alpha-6 (Homo sapiens) (UniProt Q9UK32); experiment: Competitive binding affinity to RPS6KA6 kinase domain 1 (unknown origin) at 10 uM in presence of ATP relative to control
[12] = target: Ribosomal protein S6 kinase alpha-4 (Homo sapiens) (UniProt O75676); experiment: Competitive binding affinity to RPS6KA4 kinase domain 1 (unknown origin) at 10 uM in presence of ATP relative to control
[13] = test system: Tyrosine-protein kinase ABL1 (Homo sapiens), P00519 [Q252H]; experiment: Competitive binding affinity to ABL1 Q252H mutant (unknown origin) at 10 uM in presence of ATP relative to control
Homo sapiens = species: Homo sapiens; experiment: Competitive binding affinity to EGFR S752 to I759 deletion mutant (unknown origin) at 10 uM in presence of ATP relative to control
[14] = target: T2, Interleukin-1 receptor-associated kinase 3 (Homo sapiens) (UniProt Q9Y616); experiment: Competitive binding affinity to IRAK3 (unknown origin) at 10 uM in presence of ATP relative to control
T2 sequence (whole entry): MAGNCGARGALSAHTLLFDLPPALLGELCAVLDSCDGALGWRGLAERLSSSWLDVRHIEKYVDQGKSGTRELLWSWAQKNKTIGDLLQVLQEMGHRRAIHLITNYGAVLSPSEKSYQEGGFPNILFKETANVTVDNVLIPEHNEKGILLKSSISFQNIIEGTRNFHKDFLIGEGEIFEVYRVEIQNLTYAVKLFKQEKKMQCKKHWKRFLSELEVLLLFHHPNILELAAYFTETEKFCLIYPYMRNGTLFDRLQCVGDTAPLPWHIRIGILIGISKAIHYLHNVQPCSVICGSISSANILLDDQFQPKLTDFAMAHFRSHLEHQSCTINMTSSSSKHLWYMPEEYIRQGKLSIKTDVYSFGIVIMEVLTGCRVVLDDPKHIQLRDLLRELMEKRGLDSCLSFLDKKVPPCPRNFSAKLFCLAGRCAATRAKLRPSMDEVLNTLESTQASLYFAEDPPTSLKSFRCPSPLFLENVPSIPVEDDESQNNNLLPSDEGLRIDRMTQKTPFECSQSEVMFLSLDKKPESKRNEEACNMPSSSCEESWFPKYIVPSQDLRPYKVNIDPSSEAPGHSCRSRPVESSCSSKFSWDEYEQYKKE

| SMILES | inhibition [1] [%] | inhibition [2] [%] | inhibition [3] [%] | inhibition [4] [%] | inhibition [5] [%] | inhibition [6] [%] | inhibition [7] [%] | inhibition [8] [%] | inhibition [9] [%] | inhibition [10] [%] | inhibition [11] [%] | inhibition [12] [%] | inhibition [13] [%] | inhibition (Homo sapiens) [%] | inhibition [14] [%] |
| --- | --- | --- | --- | --- | --- | --- | --- | --- | --- | --- | --- | --- | --- | --- | --- |
| CS(=O)(=O)CCCOc1cccc2c1ccn2-c1ccnc(N[C@H]2CC[C@H](C(=O)N3CCC(O)CC3)CC2)n1 | > 85 | > 85 | > 85 | – | – | – | – | – | – | – | – | – | – | – | – |
| O[C@H]1CC[C@H](Nc2nccc(-n3ccc4ccccc43)n2)CC1 | 63 | < 50 | 91 | < 50 | < 50 | < 50 | < 50 | 73 | 76 | 90 | < 50 | < 50 | < 50 | < 50 | 87 |
| O[C@H]1CC[C@H](Nc2nccc(-n3nnc4ccccc43)n2)CC1 | 100 | 100 | 100 | < 50 | < 50 | < 50 | < 50 | 88 | 87 | 94 | < 50 | < 50 | 74 | < 50 | 85 |
| O[C@H]1CC[C@H](Nc2nccc(-n3ncc4ccccc43)n2)CC1 | 99 | 82 | 99 | < 50 | < 50 | < 50 | < 50 | 78 | 96 | 94 | < 50 | < 50 | < 50 | < 50 | 88 |
| O[C@H]1CC[C@H](Nc2nccc(-c3n[nH]c4ccccc34)n2)CC1 | – | – | 97 | < 50 | – | 96 | < 50 | – | 99 | 100 | 79 | 99 | < 50 | < 50 | – |
